Laboratory results: ChEMBL document CHEMBL2169773, “Modified acidic nonsteroidal anti-inflammatory drugs as dual inhibitors of mPGES-1 and 5-LOX” (J Med Chem, 2012)
Active and inactive are the calls of the source. The rule behind the calls is not given here.

Tests used:
[1] = biological target: T1, Polyunsaturated fatty acid 5-lipoxygenase (Homo sapiens, UniProt P09917); test: Inhibition of 5-lipoxygenase in A23187-stimulated human neutrophils assessed as inhibition of enzyme product formation by RP-HPLC analysis
T1 sequence (P09917 whole entry): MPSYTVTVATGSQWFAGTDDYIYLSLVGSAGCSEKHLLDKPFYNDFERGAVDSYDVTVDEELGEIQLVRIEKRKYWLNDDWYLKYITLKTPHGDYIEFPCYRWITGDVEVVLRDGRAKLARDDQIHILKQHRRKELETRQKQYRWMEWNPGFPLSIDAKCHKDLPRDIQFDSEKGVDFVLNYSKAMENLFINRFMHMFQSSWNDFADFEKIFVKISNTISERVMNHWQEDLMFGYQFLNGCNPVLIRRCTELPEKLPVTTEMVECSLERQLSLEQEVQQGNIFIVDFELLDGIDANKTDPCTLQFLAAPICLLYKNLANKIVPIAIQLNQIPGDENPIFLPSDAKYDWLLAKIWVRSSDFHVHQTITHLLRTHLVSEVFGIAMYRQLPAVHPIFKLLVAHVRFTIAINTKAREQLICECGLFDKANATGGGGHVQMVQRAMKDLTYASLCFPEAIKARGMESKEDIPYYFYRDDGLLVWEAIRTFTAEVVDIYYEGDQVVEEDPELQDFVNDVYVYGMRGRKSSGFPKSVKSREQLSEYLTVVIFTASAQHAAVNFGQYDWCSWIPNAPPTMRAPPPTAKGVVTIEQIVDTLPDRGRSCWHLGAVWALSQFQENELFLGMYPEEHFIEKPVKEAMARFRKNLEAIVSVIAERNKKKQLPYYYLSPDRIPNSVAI
Method in brief: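 Whole-cell assay in human neutrophils stimulated with A23187 plus 20 μM exogenous arachidonic acid as substrate; BWA4C as reference inhibitor. IC50 calculated for selected compounds; mean with SE, n = 3−5.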

Prostaglandin E synthase = biological target: T2, Prostaglandin E synthase (Homo sapiens, UniProt O14684); test: Inhibition of mPGES-1 in human IL-1beta-stimulated A549 cell microsomes assessed as inhibition of PGE2 formation from PGH2 after 15 mins by RP-HPLC analysis; parameters: species or system Microsome
T2 sequence (O14684 whole entry): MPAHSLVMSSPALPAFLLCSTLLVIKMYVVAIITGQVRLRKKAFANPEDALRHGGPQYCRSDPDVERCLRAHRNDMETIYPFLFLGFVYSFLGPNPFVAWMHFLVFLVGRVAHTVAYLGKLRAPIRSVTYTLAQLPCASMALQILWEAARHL

[2] = biological target: T3, Prostaglandin G/H synthase 1 (Ovis aries) (UniProt P05979); test: Inhibition of ovine COX1 assessed as inhibition of 12-HHT formation preincubated at 10 uM for 5 mins before arachidonic acid addition by HPLC analysis
T3 sequence (whole entry): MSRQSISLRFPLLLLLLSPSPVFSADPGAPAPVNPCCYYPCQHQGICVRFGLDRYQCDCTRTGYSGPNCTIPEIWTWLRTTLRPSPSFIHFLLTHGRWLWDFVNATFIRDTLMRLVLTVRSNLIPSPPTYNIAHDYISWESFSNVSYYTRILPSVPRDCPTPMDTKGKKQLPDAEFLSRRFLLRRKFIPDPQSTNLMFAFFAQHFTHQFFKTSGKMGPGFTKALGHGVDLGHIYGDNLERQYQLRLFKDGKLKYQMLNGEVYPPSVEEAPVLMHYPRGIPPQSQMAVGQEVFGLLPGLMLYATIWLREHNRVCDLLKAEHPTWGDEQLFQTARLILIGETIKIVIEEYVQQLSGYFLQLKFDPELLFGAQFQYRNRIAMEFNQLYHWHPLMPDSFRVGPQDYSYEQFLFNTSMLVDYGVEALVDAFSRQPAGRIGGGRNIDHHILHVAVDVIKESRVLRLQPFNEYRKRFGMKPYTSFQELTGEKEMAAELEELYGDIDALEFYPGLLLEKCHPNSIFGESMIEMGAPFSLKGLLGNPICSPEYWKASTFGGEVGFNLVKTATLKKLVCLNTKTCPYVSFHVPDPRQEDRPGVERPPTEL

[3] = biological target: T4, Prostaglandin E synthase (Homo sapiens) (UniProt O14684); test: Inhibition of mPGES-1 in human IL-1beta-stimulated A549 cell microsomes assessed as remaining activity measuring PGE2 formation from PGH2 at 10 uM after 15 mins by RP-HPLC analysis; settings: Microsome
T4 sequence (whole entry): T2 sequence (O14684 whole entry)
Method in brief: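 Cell-free assay with microsomes from human A549 cells; PGE2 generation from 20 μM PGH2 substrate; compounds tested at 10 μM. Result given as % PGE2 formation remaining versus vehicle control; MK-886 reference; mean with SE, n = 3−5.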

[4] = biological target: T5, Polyunsaturated fatty acid 5-lipoxygenase (Homo sapiens) (UniProt P09917); test: Inhibition of 5-lipoxygenase in A23187-stimulated human neutrophils assessed as remaining activity measuring enzyme product formation at 10 uM by RP-HPLC analysis relative to vehicle-treated control
T5 sequence (whole entry): T1 sequence (P09917 whole entry)
Method in brief: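 Human neutrophils (whole cells) stimulated with A23187 and 20 μM exogenous arachidonic acid; test compounds at 10 μM. Activity expressed as % remaining versus vehicle control; BWA4C as reference inhibitor; mean with SE, n = 3−5.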

[5] = biological target: T3, Prostaglandin G/H synthase 1 (Ovis aries); test: Inhibition of ovine COX1 assessed as inhibition of 12-HHT formation measuring remaining activity preincubated at 10 uM for 5 mins before arachidonic acid addition by HPLC analysis
Method in brief: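 Isolated ovine COX-1 in a cell-free assay, 5 μM arachidonic acid as substrate; compounds at fixed 10 μM. 12-HHT formation expressed as % activity versus vehicle control; mean with SE, n = 3.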

| IC50 [1] | IC50 ([1]; read-out: IC50) | IC50 (Prostaglandin E synthase; read-out: IC50) | inhibition [2] | Activity [3] | Activity [4] | IC50 (Prostaglandin E synthase; a549) | Activity [5] | SMILES |
| --- | --- | --- | --- | --- | --- | --- | --- | --- |
| – | – | – | inactive | 78.6% | 67.7% | – | – | Cc1ccc(S(=O)(=O)NC(=O)C(C)c2ccc(CC(C)C)cc2)cc1 (stereo not drawn) |
| Not Active | – | – | inactive | 92.5% | – | – | – | COc1ccc2cc(C(C)C(=O)NS(C)(=O)=O)ccc2c1 (stereo not drawn) |
| – | 1.7 µM | 1.75 µM | inactive | – | – | – | – | Cc1ccc(S(=O)(=O)NC(=O)Cc2c(C)n(Cc3ccc(Cl)cc3)c3ccc(Br)cc23)cc1 |
| Not Active | – | – | inactive | 72.8% | – | – | – | COc1ccc2cc(C(C)C(=O)NS(=O)(=O)c3ccc(C)cc3)ccc2c1 (stereo not drawn) |
| – | – | – | inactive | 67.9% | 91.2% | – | – | CC(C)Cc1ccc(C(C)C(=O)NS(C)(=O)=O)cc1 (stereo not drawn) |
| – | – | – | inactive | 76.3% | 78.9% | – | – | Cc1ccc(S(=O)(=O)NC(=O)C(C)c2cccc(C(=O)c3ccccc3)c2)cc1 (stereo not drawn) |
| Not Active | – | – | – | 81.2% | – | – | – | CC(C)Cc1ccc(C(C)C(=O)O)cc1 (stereo not drawn) [IBUPROFEN] |
| – | 2.9 µM | 6.4 µM | inactive | – | – | – | 89.4% | COc1ccc2c(c1)c(CC(=O)NS(=O)(=O)c1ccc(C)cc1)c(C)n2C(=O)c1ccc(Cl)cc1 |
| – | 2.5 µM | 3.4 µM | inactive | – | – | – | – | Cc1ccc(S(=O)(=O)NC(=O)Cc2cn(-c3ccccc3)nc2-c2ccc(Cl)cc2)cc1 |

The remaining lines, values behind:

| SMILES | IC50 [1] | IC50 ([1]; read-out: IC50) | IC50 (Prostaglandin E synthase; read-out: IC50) | inhibition [2] | Activity [3] | Activity [4] | IC50 (Prostaglandin E synthase; a549) | Activity [5] |
| --- | --- | --- | --- | --- | --- | --- | --- | --- |
| CC(C(=O)O)c1cccc(C(=O)c2ccccc2)c1 (stereo not drawn) [KETOPROFEN] | Not Active | – | – | – | – | – | – | – |
| Cc1c(CC(=O)NS(=O)(=O)c2ccc(Cl)cc2)c2cc(C#Cc3ccccc3)ccc2n1Cc1ccc(Cl)cc1 | – | 2 µM | 1.8 µM | inactive | – | – | – | – |
| CS(=O)(=O)NC(=O)Cc1cn(-c2ccccc2)nc1-c1ccc(Cl)cc1 | – | – | – | inactive | 98% | 72.1% | – | – |
| COc1ccc2c(c1)c(C(=O)NCc1ccc(S(C)(=O)=O)cc1)c(C)n2C(=O)c1ccc(Cl)cc1 | – | – | – | inactive | 68.7% | – | – | – |
| Cc1c(CC(=O)O)c2cc(C#Cc3ccccc3)ccc2n1Cc1ccc(Cl)cc1 | – | 0.9 µM | 2.5 µM | inactive | – | – | – | – |
| COc1ccc2cc([C@H](C)C(=O)O)ccc2c1 [NAPROXEN] | Not Active | – | – | – | – | – | Not Active | – |
| O=C(Cc1cn(-c2ccccc2)nc1-c1ccc(C#Cc2ccc(Cl)cc2)cc1)NS(=O)(=O)c1ccc(Cl)cc1 | – | 4.7 µM | 0.35 µM | inactive | – | – | – | 70.1% |
| O=C(O)Cc1cn(-c2ccccc2)nc1-c1ccc(C#Cc2cccc(Cl)c2)cc1 | – | 3.9 µM | 0.18 µM | inactive | – | – | – | – |
| O=C(O)Cc1cn(-c2ccccc2)nc1-c1ccc(C#Cc2ccccc2)cc1 | – | 5 µM | 0.4 µM | inactive | – | – | – | – |
| O=C(Cc1cn(-c2ccccc2)nc1-c1ccc(Cl)cc1)NS(=O)(=O)c1ccccc1 | – | 6.8 µM | 5.9 µM | inactive | – | – | – | – |
| CCOC(=O)Cc1c(C)n(Cc2ccc(Cl)cc2)c2ccc(C#Cc3ccccc3)cc12 | – | – | – | inactive | 86.1% | – | – | – |
| O=C(Cc1cn(-c2ccccc2)nc1-c1ccc(C#Cc2cccc(Cl)c2)cc1)NS(=O)(=O)c1ccc(Cl)cc1 | – | 2.3 µM | 0.8 µM | inactive | – | – | – | – |
| O=C(O)Cc1cn(-c2ccccc2)nc1-c1ccc(C#Cc2ccc(Cl)cc2)cc1 | – | 3.7 µM | 0.16 µM | inactive | – | – | – | 77.8% |
| Cc1ccc(S(=O)(=O)NC(=O)Cc2cn(-c3ccccc3)nc2-c2ccc(-c3ccccc3)cc2)cc1 | – | 3.5 µM | 1.7 µM | inactive | – | – | – | 99.1% |
| O=C(Cc1cn(-c2ccccc2)nc1-c1ccc(C#Cc2ccccc2)cc1)NS(=O)(=O)c1ccc(Cl)cc1 | – | 1.6 µM | 0.2 µM | inactive | – | – | – | – |
| COc1ccc2c(c1)c(CC(=O)O)c(C)n2C(=O)c1ccc(Cl)cc1 [INDOMETHACIN] | Not Active | – | 40.6 µM | – | – | – | – | 23.3% |
| CC(C(=O)NS(C)(=O)=O)c1cccc(C(=O)c2ccccc2)c1 (stereo not drawn) | – | – | – | inactive | 78.6% | 90.7% | – | – |
| O=C(Cc1cn(-c2ccccc2)nc1-c1ccc(Cl)cc1)NS(=O)(=O)c1ccc(Cl)cc1 | – | 2.9 µM | 2.3 µM | inactive | – | – | – | – |
| O=C(O)Cc1cn(-c2ccccc2)nc1-c1ccc(Cl)cc1 [LONAZOLAC CALCIUM] | – | – | 45 µM | – | – | 59.7% | – | – |
| Cc1ccc(S(=O)(=O)NC(=O)Cc2c(C)n(Cc3ccc(Cl)cc3)c3ccc(C#Cc4ccccc4)cc23)cc1 | – | 1.5 µM | 2.8 µM | inactive | – | – | – | 83.1% |
| COc1ccc2c(c1)c(CC(=O)NS(C)(=O)=O)c(C)n2C(=O)c1ccc(Cl)cc1 | – | – | – | inactive | 73.6% | 64.9% | – | – |
